Holding throughout (type): functional
The subject of assay [1] is Amaranthus retroflexus. Briefly: Herbicidal activity against Amaranthus retroflexus assessed as inhibition of fresh weed plant weight at 375 g/ha using pre-emergence treatment protocol.
For assay [2], the system named is Amaranthus retroflexus. Put plainly: Herbicidal activity against Amaranthus retroflexus assessed as inhibition of fresh weed plant weight at 375 g/ha using post-emergence treatment protocol. An outline of the steps: (§1)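 Test compounds made up as emulsions by dissolving in 100 µL N,N-dimethylformamide, then adding a little Tween 20 and water. For post-emergence, weed seedlings at one leaf and one stem were sprayed at the same rates as the pre-emergence test. Fresh weight was recorded 15 days after treatment and expressed as percent inhibition versus controls. All treatments were run in triplicate.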

Assay [3] has as its system Echinochloa crus-galli. Briefly: Herbicidal activity against Echinochloa crus-galli (barnyard grass) assessed as inhibition of fresh weed plant weight at 750 g/ha using post-emergence treatment protocol. An outline of the steps:
as §1

In assay [4] the test system is Digitaria sanguinalis. Put plainly: Herbicidal activity against Digitaria sanguinalis (hairy crabgrass) assessed as inhibition of fresh weed plant weight at 1500 g/ha using post-emergence treatment protocol. An outline of the steps: as §1
The test system of assay [5] is Brassica rapa subsp. oleifera. Put plainly: Herbicidal activity against Brassica rapa subsp. oleifera assessed as inhibition of fresh weed plant weight at 1500 g/ha using post-emergence treatment protocol. Put shortly: as §1
Assay [6] has as its system Digitaria sanguinalis. Put plainly: Herbicidal activity against Digitaria sanguinalis (hairy crabgrass) assessed as inhibition of fresh weed plant weight at 375 g/ha using post-emergence treatment protocol. An outline of the steps:
as §1

The subject of assay [7] is Digitaria sanguinalis. Put plainly: Herbicidal activity against Digitaria sanguinalis (hairy crabgrass) assessed as inhibition of fresh weed plant weight at 1500 g/ha using pre-emergence treatment protocol.
Assay [8] concerns Echinochloa crus-galli. Briefly: Herbicidal activity against Echinochloa crus-galli (barnyard grass) assessed as inhibition of fresh weed plant weight at 187.5 g/ha using pre-emergence treatment protocol. An outline of the steps:
as §1

Assay [9] relates to Brassica rapa subsp. oleifera. Put plainly: Herbicidal activity against Brassica rapa subsp. oleifera assessed as inhibition of fresh weed plant weight at 1500 g/ha using pre-emergence treatment protocol.
The subject of assay [10] is Digitaria sanguinalis. Put plainly: Herbicidal activity against Digitaria sanguinalis (hairy crabgrass) assessed as inhibition of fresh weed plant weight at 187.5 g/ha using pre-emergence treatment protocol.
Assay [11] relates to Brassica rapa subsp. oleifera. Briefly: Herbicidal activity against Brassica rapa subsp. oleifera assessed as inhibition of fresh weed plant weight at 187.5 g/ha using post-emergence treatment protocol. An outline of the steps:
as §1

The test system of assay [12] is Amaranthus retroflexus. Put plainly: Herbicidal activity against Amaranthus retroflexus assessed as inhibition of fresh weed plant weight at 750 g/ha using pre-emergence treatment protocol. Put shortly: as §1
For assay [13], the system named is Brassica rapa subsp. oleifera. Briefly: Herbicidal activity against Brassica rapa subsp. oleifera assessed as inhibition of fresh weed plant weight at 375 g/ha using pre-emergence treatment protocol.
The subject of assay [14] is Digitaria sanguinalis. Briefly: Herbicidal activity against Digitaria sanguinalis (hairy crabgrass) assessed as inhibition of fresh weed plant weight at 187.5 g/ha using post-emergence treatment protocol. An outline of the steps: as §1
Assay [15] has as its system Amaranthus retroflexus. Put plainly: Herbicidal activity against Amaranthus retroflexus assessed as inhibition of fresh weed plant weight at 1500 g/ha using post-emergence treatment protocol. Put shortly: as §1
For assay [16], the system named is Amaranthus retroflexus. Put plainly: Herbicidal activity against Amaranthus retroflexus assessed as inhibition of fresh weed plant weight at 1500 g/ha using pre-emergence treatment protocol.
For assay [17], the system named is Echinochloa crus-galli. Put plainly: Herbicidal activity against Echinochloa crus-galli (barnyard grass) assessed as inhibition of fresh weed plant weight at 1500 g/ha using post-emergence treatment protocol. An outline of the steps:
as §1

The subject of assay [18] is Digitaria sanguinalis. Put plainly: Herbicidal activity against Digitaria sanguinalis (hairy crabgrass) assessed as inhibition of fresh weed plant weight at 750 g/ha using post-emergence treatment protocol. An outline of the steps: as §1
In assay [19] the test system is Brassica rapa subsp. oleifera. Put plainly: Herbicidal activity against Brassica rapa subsp. oleifera assessed as inhibition of fresh weed plant weight at 375 g/ha using post-emergence treatment protocol. An outline of the steps:
as §1

Assay [20] deals with Amaranthus retroflexus. Briefly: Herbicidal activity against Amaranthus retroflexus assessed as inhibition of fresh weed plant weight at 750 g/ha using post-emergence treatment protocol. Put shortly:
as §1

In assay [21] the test system is Digitaria sanguinalis. Put plainly: Herbicidal activity against Digitaria sanguinalis (hairy crabgrass) assessed as inhibition of fresh weed plant weight at 375 g/ha using pre-emergence treatment protocol.
Assay [22] has as its system Brassica rapa subsp. oleifera. Put plainly: Herbicidal activity against Brassica rapa subsp. oleifera assessed as inhibition of fresh weed plant weight at 750 g/ha using pre-emergence treatment protocol.
The subject of assay [23] is Amaranthus retroflexus. Put plainly: Herbicidal activity against Amaranthus retroflexus assessed as inhibition of fresh weed plant weight at 187.5 g/ha using post-emergence treatment protocol. An outline of the steps: as §1
Assay [24] has as its system Echinochloa crus-galli. Put plainly: Herbicidal activity against Echinochloa crus-galli (barnyard grass) assessed as inhibition of fresh weed plant weight at 1500 g/ha using pre-emergence treatment protocol.
Assay [25] concerns Echinochloa crus-galli. Put plainly: Herbicidal activity against Echinochloa crus-galli (barnyard grass) assessed as inhibition of fresh weed plant weight at 375 g/ha using post-emergence treatment protocol. Put shortly: as §1
In assay [26] the test system is Echinochloa crus-galli. Put plainly: Herbicidal activity against Echinochloa crus-galli (barnyard grass) assessed as inhibition of fresh weed plant weight at 375 g/ha using pre-emergence treatment protocol. Put shortly: as §1
In assay [27] the test system is Amaranthus retroflexus. Put plainly: Herbicidal activity against Amaranthus retroflexus assessed as inhibition of fresh weed plant weight at 187.5 g/ha using pre-emergence treatment protocol.
The subject of assay [28] is Digitaria sanguinalis. Briefly: Herbicidal activity against Digitaria sanguinalis (hairy crabgrass) assessed as inhibition of fresh weed plant weight at 750 g/ha using pre-emergence treatment protocol.
Assay [29] relates to Brassica rapa subsp. oleifera. Briefly: Herbicidal activity against Brassica rapa subsp. oleifera assessed as inhibition of fresh weed plant weight at 750 g/ha using post-emergence treatment protocol. An outline of the steps:
as §1

Assay [30] relates to Brassica rapa subsp. oleifera. Briefly: Herbicidal activity against Brassica rapa subsp. oleifera assessed as inhibition of fresh weed plant weight at 187.5 g/ha using pre-emergence treatment protocol.
In assay [31] the test system is Echinochloa crus-galli. Put plainly: Herbicidal activity against Echinochloa crus-galli (barnyard grass) assessed as inhibition of fresh weed plant weight at 187.5 g/ha using post-emergence treatment protocol. An outline of the steps:
as §1

The test system of assay [32] is Echinochloa crus-galli. Briefly: Herbicidal activity against Echinochloa crus-galli (barnyard grass) assessed as inhibition of fresh weed plant weight at 750 g/ha using pre-emergence treatment protocol.

For orientation: inhibition means the change of the read-out against control, counted positive when it falls.

`C=CCN1C(=O)COc2cc(F)c(-n3nnc4nn(CCC)cc4c3=O)cc21`: the inhibition at 375 g/ha turned out to be 100% in assay [1]; 85.4% in assay [2]; 0% in assay [6]; 55.2% in assay [13]; 29.1% in assay [19]; 39.1% in [21]. Also, the inhibition at 375 g/ha amounted to 2.4% in assay [25] and 16% in assay [26]. Further, the inhibition at 750 g/ha was found to be 5.4% in [3]; 100% in assay [12]; 0% in [18]; 100% in [20]; 69.4% in [22]; 54.3% in assay [28]. In addition, the inhibition at 750 g/ha turned out to be 33.7% in assay [29] and 35.9% in [32]. In addition, the inhibition at 1500 g/ha in [4] worked out at 0%; in [5] it was 50.3%; in assay [7], 78.6%; in [9] it was 88.7%; in assay [15] it was 100%; in assay [16], 100%. The inhibition at 1500 g/ha was determined as 11.2% in assay [17] and 60.4% in [24]. Moreover, the inhibition at 187.5 g/ha in assay [8] was 10.8%; in assay [10] it was 4.3%; in [11], 0%; in assay [14], 0%; in [23] it was 7.3%; in assay [27], 27.9%. Further, the inhibition at 187.5 g/ha in [30] came to 13.4%; in assay [31] it was 0%.
Take `C#CCOc1cc(-n2nnc3c(cnn3C)c2=O)c(F)cc1Cl`: the inhibition at 1500 g/ha in [4] came out at 19.6%; in assay [5], 9.2%; in assay [7], 0%; in assay [9] it was 12.7%; in [15], 0%; in [16], 0%. Also, the inhibition at 1500 g/ha in assay [17] was 20.8%; in assay [24], 0%.
With `C=CCOc1cc(-n2nnc3c(cnn3C)c2=O)c(F)cc1Cl`, the inhibition at 1500 g/ha in assay [4] is 17.9%; in assay [5], 1.2%; in assay [7] it was 0%; in assay [9] it was 7.4%; in [15], 0%; in assay [16], 10.6%. Further, the inhibition at 1500 g/ha turned out to be 28% in assay [17] and 11% in assay [24].
Take `CCOC(=O)Oc1cc(-n2nnc3c(cnn3C)c2=O)c(F)cc1Cl`: the inhibition at 1500 g/ha in assay [4] turned out to be 0%; in [5], 0%; in [7] it was 0%; in assay [9] it was 0%; in assay [15], 7.7%; in assay [16], 0%. Moreover, the inhibition at 1500 g/ha was 37.7% in assay [17] and 19.8% in assay [24].
For the compound `C#CCOc1cc(-n2nnc3c(c(C(F)(F)F)nn3C)c2=O)c(F)cc1Cl`, the inhibition at 1500 g/ha in assay [4] came out at 0%; in assay [5], 32.7%; in assay [7], 6.7%; in [9], 21.6%; in [15], 5.5%; in assay [16], 15.5%. The results for the inhibition at 1500 g/ha in assay [17] and in assay [24] were 2.4% and 0%, respectively.
`C#CCOc1cc(-n2nnc3c(c(C)nn3C)c2=O)c(F)cc1Cl`: the inhibition at 1500 g/ha in assay [4] was found to be 0%; in assay [5], 0%; in [7] it was 38.3%; in assay [9], 9.5%; in assay [15], 0%; in assay [16], 0%. The inhibition at 1500 g/ha in assay [17] and in assay [24] was 0% throughout.
Take `C=CCOc1cc(-n2nnc3c(c(C)nn3C)c2=O)c(F)cc1Cl`: the inhibition at 1500 g/ha was determined as 16.6% in [4]; 7.5% in assay [5]; 0% in assay [7]; 7.8% in assay [9]; 14.7% in assay [15]; 0% in assay [16]. Besides, the inhibition at 1500 g/ha was determined as 21% in assay [17] and 17.2% in assay [24].
For `C=CCN1C(=O)COc2cc(F)c(-n3nnc4c(cnn4C)c3=O)cc21`, the inhibition at 1500 g/ha is 27% in assay [4]; 20.9% in [5]; 0% in assay [7]; 17.5% in assay [9]; 20.3% in assay [15]; 30.6% in assay [16]. The inhibition at 1500 g/ha in [17] stood at 9.1%; in [24], 24.4%.
`C#CCN1C(=O)COc2cc(F)c(-n3nnc4c(c(C(F)(F)F)nn4C)c3=O)cc21`: the inhibition at 1500 g/ha is 0% in [4]; 20.8% in assay [5]; 8.3% in [7]; 0% in assay [9]; 0% in [15]; 0% in assay [16]. In addition, the inhibition at 1500 g/ha is 8.2% in [17] and 3% in [24].
Regarding `C=CCN1C(=O)COc2cc(F)c(-n3nnc4c(c(C(F)(F)F)nn4C)c3=O)cc21`, the inhibition at 1500 g/ha in [4] worked out at 0%; in [5], 12%; in assay [7] it was 0%; in [9] it was 0%; in assay [15], 0%; in assay [16], 1.2%. Moreover, the inhibition at 1500 g/ha in assay [17] stood at 13.6%; in assay [24], 0%.
Turning to `C#CCN1C(=O)COc2cc(F)c(-n3nnc4c(c(C)nn4C)c3=O)cc21`, the inhibition at 1500 g/ha in assay [4] was 0%; in assay [5], 0%; in assay [7] it was 57%; in [9], 44.4%; in [15], 0%; in assay [16] it was 30%. The values for the inhibition at 1500 g/ha in assay [17] and in assay [24] were 0% and 15.8%, respectively.
In the case of `C=CCN1C(=O)COc2cc(F)c(-n3nnc4c(c(C)nn4C)c3=O)cc21`, the inhibition at 1500 g/ha amounted to 0% in assay [4]; 0% in [5]; 47.7% in assay [7]; 34.6% in assay [9]; 0% in assay [15]; 50% in assay [16]. Further, the inhibition at 1500 g/ha was found to be 0% in assay [17] and 22.3% in assay [24].
